Assay results: ChEMBL document CHEMBL3286116, “Synthesis, biological evaluation and structure-activity correlation study of a series of imidazol-based compounds as Candida albicans inhibitors” (Eur J Med Chem, 2014)
In brackets after ≈: the same amount, converted by molar mass.

Key:
Assay type in all cases: functional
[1] = system: Candida albicans; assay: Antifungal activity against Candida albicans ATCC 90028 after 48 hrs by CLSI broth microdilution method; settings: ATCC 90028, 48 h
Method in brief: (§1)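 Yeast CLSI broth microdilution (M27-A3). Compounds dissolved in DMSO at 100× the top test concentration, then diluted as serial two-fold dilutions in RPMI 1640 to final 0.125–64. Inoculum was 1.0–1.5 × 10^3 cells mL−1, incubated at 35 °C and read for growth at 48 h. MIC is the lowest concentration giving ≥50% growth inhibition versus growth control. Reported as the median of five replicates and as the geometric mean.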

[2] = system: Candida albicans; assay: Antifungal activity against Candida albicans ATCC 20891 after 48 hrs by CLSI broth microdilution method; settings: ATCC 20891, 48 h; method in brief: as §1
[3] = system: Candida albicans; assay: Antifungal activity against Candida albicans PMC 1011 after 48 hrs by CLSI broth microdilution method; settings: PMC 1011, 48 h; method in brief: as §1
[4] = system: Pichia kudriavzevii; assay: Antifungal activity against Candida krusei DSM 6128 after 48 hrs by CLSI broth microdilution method; settings: DSM 6128, 48 h; method in brief: as §1
[5] = system: Pichia kudriavzevii; assay: Antifungal activity against Candida krusei PMC 0613 after 48 hrs by CLSI broth microdilution method; settings: PMC 0613, 48 h; method in brief: as §1
[6] = system: Candida tropicalis; assay: Antifungal activity against Candida tropicalis PMC 0910 after 48 hrs by CLSI broth microdilution method; settings: PMC 0910, 48 h; method in brief: as §1
[7] = system: Candida tropicalis; assay: Antifungal activity against Candida tropicalis DSM 11953 after 48 hrs by CLSI broth microdilution method; settings: DSM 11953, 48 h; method in brief: as §1
[8] = system: Candida parapsilosis; assay: Antifungal activity against Candida parapsilosis DSM 11224 after 48 hrs by CLSI broth microdilution method; settings: Lodderomyces parapsilosis, DSM 11224, 48 h; method in brief: as §1
[9] = system: Candida parapsilosis; assay: Antifungal activity against Candida parapsilosis ATCC 22019 after 48 hrs by CLSI broth microdilution method; settings: Lodderomyces parapsilosis, ATCC 22019, 48 h; method in brief: as §1
[10] = system: Nakaseomyces glabratus; assay: Antifungal activity against Candida glabrata PMC 0805 after 48 hrs by CLSI broth microdilution method; settings: PMC 0805, 48 h; method in brief: as §1
[11] = system: Nakaseomyces glabratus; assay: Antifungal activity against Candida glabrata PMC 0807 after 48 hrs by CLSI broth microdilution method; settings: PMC 0807, 48 h; method in brief: as §1
[12] = system: Cryptococcus neoformans; assay: Antifungal activity against Cryptococcus neoformans PMC 2123 after 72 hrs by CLSI broth microdilution method; settings: PMC 2123, 72 h
Method in brief: (§2)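 Cryptococcus neoformans tested by CLSI broth microdilution in RPMI 1640, with serial two-fold dilutions from DMSO stocks at 100× the top concentration, final 0.125–64. Inoculum was 1.0–1.5 × 10^3 cells mL−1 at 35 °C, with growth read at 72 h. MIC is the lowest concentration with ≥50% growth inhibition versus control. Median of five replicates, plus geometric mean.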

[13] = system: Cryptococcus neoformans; assay: Antifungal activity against Cryptococcus neoformans PMC 2136 after 72 hrs by CLSI broth microdilution method; settings: PMC 2136, 72 h; method in brief: as §2
[14] = system: Cryptococcus neoformans; assay: Antifungal activity against Cryptococcus neoformans PMC 2115 after 72 hrs by CLSI broth microdilution method; settings: PMC 2115, 72 h; method in brief: as §2
[15] = system: Cryptococcus neoformans; assay: Antifungal activity against Cryptococcus neoformans PMC 2103 after 72 hrs by CLSI broth microdilution method; settings: PMC 2103, 72 h; method in brief: as §2
[16] = system: Cryptococcus neoformans; assay: Antifungal activity against Cryptococcus neoformans PMC 2107 after 72 hrs by CLSI broth microdilution method; settings: PMC 2107, 72 h; method in brief: as §2
[17] = system: Cryptococcus neoformans; assay: Antifungal activity against Cryptococcus neoformans PMC 2102 after 72 hrs by CLSI broth microdilution method; settings: PMC 2102, 72 h; method in brief: as §2
[18] = system: Cryptococcus neoformans; assay: Antifungal activity against Cryptococcus neoformans DSM 11959 after 72 hrs by CLSI broth microdilution method; settings: DSM 11959, 72 h; method in brief: as §2
[19] = system: Cryptococcus neoformans; assay: Antifungal activity against Cryptococcus neoformans PMC 2111 after 72 hrs by CLSI broth microdilution method; settings: PMC 2111, 72 h; method in brief: as §2
[20] = system: Trichophyton mentagrophytes; assay: Antifungal activity against Trichophyton mentagrophytes DSM 4870 after 72 hrs by CLSI broth microdilution method; settings: DSM 4870, 72 h
Method in brief: (§3)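 Dermatophytes tested by CLSI broth microdilution for filamentous fungi (M38-A2). Serial two-fold dilutions of DMSO-dissolved compound in RPMI 1640, final 0.125–64. Inoculum was 0.4–5 × 10^4 CFU mL−1, incubated at 35 °C and read at 72 h. MIC80 is the lowest concentration giving ≥80% growth inhibition versus growth control. Median of five replicates, plus geometric mean.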

[21] = system: Trichophyton mentagrophytes; assay: Antifungal activity against Trichophyton mentagrophytes PMC 6515 after 72 hrs by CLSI broth microdilution method; settings: PMC 6515, 72 h; method in brief: as §3
[22] = system: Trichophyton mentagrophytes; assay: Antifungal activity against Trichophyton mentagrophytes PMC 6531 after 72 hrs by CLSI broth microdilution method; settings: PMC 6531, 72 h; method in brief: as §3
[23] = system: Trichophyton mentagrophytes; assay: Antifungal activity against Trichophyton mentagrophytes PMC 6509 after 72 hrs by CLSI broth microdilution method; settings: PMC 6509, 72 h; method in brief: as §3
[24] = system: Trichophyton mentagrophytes; assay: Antifungal activity against Trichophyton mentagrophytes PMC 6503 after 72 hrs by CLSI broth microdilution method; settings: PMC 6503, 72 h; method in brief: as §3
[25] = system: Trichophyton mentagrophytes; assay: Antifungal activity against Trichophyton mentagrophytes PMC 6552 after 72 hrs by CLSI broth microdilution method; settings: PMC 6552, 72 h; method in brief: as §3
[26] = system: Nannizzia gypsea; assay: Antifungal activity against Microsporum gypseum PMC 7303 after 72 hrs by CLSI broth microdilution method; settings: PMC 7303, 72 h; method in brief: as §3
[27] = system: Nannizzia gypsea; assay: Antifungal activity against Microsporum gypseum PMC 7331 after 72 hrs by CLSI broth microdilution method; settings: PMC 7331, 72 h; method in brief: as §3
[28] = system: Nannizzia gypsea; assay: Antifungal activity against Microsporum gypseum DSM 3824 after 72 hrs by CLSI broth microdilution method; settings: DSM 3824, 72 h; method in brief: as §3
[29] = system: Candida albicans; assay: Antifungal activity against Candida albicans ATCC 24433 after 48 hrs by CLSI broth microdilution method; settings: ATCC 24433, 48 h; method in brief: as §1
[30] = system: Candida albicans; assay: Antifungal activity against Candida albicans ATCC 3153 after 48 hrs by CLSI broth microdilution method; settings: ATCC 3153, 48 h; method in brief: as §1
[31] = system: Candida albicans; assay: Antifungal activity against Candida albicans ATCC 10231 after 48 hrs by CLSI broth microdilution method; settings: ATCC 10231, 48 h; method in brief: as §1
[32] = system: Candida albicans; assay: Antifungal activity against Candida albicans ATCC 76615 after 48 hrs by CLSI broth microdilution method; settings: ATCC 76615, 48 h; method in brief: as §1
[33] = system: Candida albicans; assay: Antifungal activity against Candida albicans ATCC 10261 after 48 hrs by CLSI broth microdilution method; settings: ATCC 10261, 48 h; method in brief: as §1

| MIC50 [1] [µg/mL] | MIC50 [2] [µg/mL] | MIC50 [3] [µg/mL] | MIC50 [4] [µg/mL] | MIC50 [5] [µg/mL] | MIC50 [6] [µg/mL] | MIC50 [7] [µg/mL] | MIC50 [8] [µg/mL] | MIC50 [9] [µg/mL] | MIC50 [10] [µg/mL] | MIC50 [11] [µg/mL] | MIC50 [12] [µg/mL] | MIC50 [13] [µg/mL] | MIC50 [14] [µg/mL] | MIC50 [15] [µg/mL] | MIC50 [16] [µg/mL] | MIC50 [17] [µg/mL] | MIC50 [18] [µg/mL] | MIC50 [19] [µg/mL] | MIC80 [20] [µg/mL] | SMILES | other results |
| --- | --- | --- | --- | --- | --- | --- | --- | --- | --- | --- | --- | --- | --- | --- | --- | --- | --- | --- | --- | --- | --- |
| 4 (≈ 9.08 µM) | 8 (≈ 18.2 µM) | 4 (≈ 9.08 µM) | 16 (≈ 36.3 µM) | 4 (≈ 9.08 µM) | 16 (≈ 36.3 µM) | 32 (≈ 72.7 µM) | 2 (≈ 4.54 µM) | 16 (≈ 36.3 µM) | 8 (≈ 18.2 µM) | 32 (≈ 72.7 µM) | 16 (≈ 36.3 µM) | 2 (≈ 4.54 µM) | 16 (≈ 36.3 µM) | 2 (≈ 4.54 µM) | 1 (≈ 2.27 µM) | 8 (≈ 18.2 µM) | 4 (≈ 9.08 µM) | 8 (≈ 18.2 µM) | 32 (≈ 72.7 µM) | O=C(OC(Cn1ccnc1)c1ccc(F)cc1)N1CCN(c2ncccc2[N+](=O)[O-])CC1 (centres undefined) | MIC80 [21]: 32 µg/mL (≈ 72.7 µM); MIC80 [22]: 32 µg/mL (≈ 72.7 µM); MIC80 [23]: 64 µg/mL (≈ 145 µM); MIC80 [24]: 32 µg/mL (≈ 72.7 µM); MIC80 [25]: 32 µg/mL (≈ 72.7 µM); MIC80 [26]: 64 µg/mL (≈ 145 µM); MIC80 [27]: 32 µg/mL (≈ 72.7 µM); MIC80 [28]: 32 µg/mL (≈ 72.7 µM); MIC50 [29]: 8 µg/mL (≈ 18.2 µM); MIC50 [30]: 16 µg/mL (≈ 36.3 µM); MIC50 [31]: 16 µg/mL (≈ 36.3 µM); MIC50 [32]: 64 µg/mL (≈ 145 µM); MIC50 [33]: 8 µg/mL (≈ 18.2 µM) |
| 32 (≈ 74.6 µM) | 64 (≈ 149 µM) | 128 (≈ 298 µM) | 128 (≈ 298 µM) | 128 (≈ 298 µM) | 128 (≈ 298 µM) | 128 (≈ 298 µM) | 128 (≈ 298 µM) | 128 (≈ 298 µM) | 128 (≈ 298 µM) | 128 (≈ 298 µM) | 32 (≈ 74.6 µM) | 128 (≈ 298 µM) | 128 (≈ 298 µM) | 128 (≈ 298 µM) | 32 (≈ 74.6 µM) | 128 (≈ 298 µM) | 128 (≈ 298 µM) | 128 (≈ 298 µM) | 128 (≈ 298 µM) | O=C(OC(Cn1ccnc1)c1ccc(Cl)cc1)N1CCN(C(=O)c2ccco2)CC1 (centres undefined) | MIC80 [21]: 128 µg/mL (≈ 298 µM); MIC80 [22]: 128 µg/mL (≈ 298 µM); MIC80 [23]: 128 µg/mL (≈ 298 µM); MIC80 [24]: 128 µg/mL (≈ 298 µM); MIC80 [25]: 128 µg/mL (≈ 298 µM); MIC80 [26]: 128 µg/mL (≈ 298 µM); MIC80 [27]: 128 µg/mL (≈ 298 µM); MIC80 [28]: 128 µg/mL (≈ 298 µM); MIC50 [29]: 128 µg/mL (≈ 298 µM); MIC50 [30]: 32 µg/mL (≈ 74.6 µM); MIC50 [31]: 64 µg/mL (≈ 149 µM); MIC50 [32]: 64 µg/mL (≈ 149 µM); MIC50 [33]: 32 µg/mL (≈ 74.6 µM) |
| 8 (≈ 18.2 µM) | 8 (≈ 18.2 µM) | 8 (≈ 18.2 µM) | 64 (≈ 146 µM) | 16 (≈ 36.4 µM) | 32 (≈ 72.8 µM) | 128 (≈ 291 µM) | 4 (≈ 9.1 µM) | 16 (≈ 36.4 µM) | 64 (≈ 146 µM) | 64 (≈ 146 µM) | 128 (≈ 291 µM) | 16 (≈ 36.4 µM) | 64 (≈ 146 µM) | 8 (≈ 18.2 µM) | 16 (≈ 36.4 µM) | 32 (≈ 72.8 µM) | 16 (≈ 36.4 µM) | 16 (≈ 36.4 µM) | 64 (≈ 146 µM) | O=C(OC(Cn1ccnc1)c1ccc(F)cc1)N1CCN(c2ccc([N+](=O)[O-])cc2)CC1 (centres undefined) | MIC80 [21]: 64 µg/mL (≈ 146 µM); MIC80 [22]: 64 µg/mL (≈ 146 µM); MIC80 [23]: 64 µg/mL (≈ 146 µM); MIC80 [24]: 32 µg/mL (≈ 72.8 µM); MIC80 [25]: 32 µg/mL (≈ 72.8 µM); MIC80 [26]: 32 µg/mL (≈ 72.8 µM); MIC80 [27]: 32 µg/mL (≈ 72.8 µM); MIC80 [28]: 64 µg/mL (≈ 146 µM); MIC50 [29]: 32 µg/mL (≈ 72.8 µM); MIC50 [30]: 16 µg/mL (≈ 36.4 µM); MIC50 [31]: 32 µg/mL (≈ 72.8 µM); MIC50 [32]: 128 µg/mL (≈ 291 µM); MIC50 [33]: 8 µg/mL (≈ 18.2 µM) |
